Assay results taken from ChEMBL document CHEMBL3352559, “Synthesis and pharmacological investigation of aralkyl diamine derivatives as potential triple reuptake inhibitors” (Eur J Med Chem, 2014).

Columns and labels:
[1] = target: Muscarinic acetylcholine receptor M1 (Homo sapiens) (UniProt P11229); experiment: Displacement of [3H]pirenzepine from human muscarinic M1 receptor at 10 uM relative to control
Procedure, shortened: (§1)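 Outsourced CNS receptor panel (55 binding assays); compound tested at 10 μM in primary radioligand binding; specific binding inhibition expressed relative to control, with >50% inhibition taken as a significant effect.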

[2] = target: 5-hydroxytryptamine receptor 6 (Homo sapiens) (UniProt P50406); experiment: Displacement of [3H]LSD from human 5-HT6 receptor at 10 uM relative to control
Procedure, shortened: (§2)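 Outsourced CNS panel of 55 receptor binding assays run by Cerep. Compound tested at 10 μM, the default primary-binding concentration, with inhibition expressed relative to control. Inhibition above 50% taken as a significant effect.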

[3] = AUC (0 to infinity) in Sprague-Dawley rat at 0.5 mg/kg, iv; type: ADME, organism-based; parameters: time infinity, dose 0.5 mg/kg, route intravenous; conditions: plasma
Procedure, shortened: (§3)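 Male SD rats, fasted overnight until 6 h post-dose. PO group received single 2 mg/kg with heparinized blood sampled at 5, 15, 30 min, 1, 2, 4, 8, 24 h. IV group received single 0.5 mg/kg via femoral vein with sampling at 5, 15, 30 min, 1, 2, 4 h. Plasma stored at -40 °C, quantified by LC/MS/MS; 24 rats per group.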

[4] = target: B2 bradykinin receptor (Homo sapiens) (UniProt P30411); experiment: Displacement of [3H]bradykinin from human bradykinin B2 receptor at 10 uM relative to control; procedure, shortened: as §1
[5] = AUC (0 to time) in Sprague-Dawley rat at 0.5 mg/kg, iv; type: ADME, organism-based; parameters: dose 0.5 mg/kg, route intravenous; conditions: plasma; procedure, shortened: as §3
[6] = AUC (0 to time) in Sprague-Dawley rat at 2 mg/kg, po; type: ADME, organism-based; parameters: dose 2 mg/kg, route oral; conditions: plasma; procedure, shortened: as §3
[7] = target: C-X-C chemokine receptor type 2 (Homo sapiens) (UniProt P25025); experiment: Displacement of [125I]IL-8 from CXCR2 receptor (unknown origin) at 10 uM relative to control; procedure, shortened: as §2
[8] = target: Beta-2 adrenergic receptor (Homo sapiens) (UniProt P07550); experiment: Displacement of [3H]CGP-12177 from human beta2-adrenergic receptor at 10 uM relative to control; procedure, shortened: as §2
[9] = Clearance in Sprague-Dawley rat at 0.5 mg/kg, iv; conditions: in vivo
[10] = target: Melatonin receptor type 1A (Homo sapiens) (UniProt P48039); experiment: Displacement of 2-[125I]iodomelatonin from human melatonin MT1 receptor at 10 uM relative to control; procedure, shortened: as §2
[11] = system: Salmonella typhimurium; experiment: Mutagenic activity in Salmonella typhimurium TA98 assessed as number of reversion mutation at 300 ug/plate; type: toxicity, organism-based; conditions: salmonella enterica subsp. enterica serovar typhimurium
Procedure, shortened: (§4)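 Ames reversion test in Salmonella typhimurium TA98 and TA100, with and without rat liver S9 metabolic activation. Compound was dissolved in DMSO and added at 3–5000 μg/plate. Each dose, vehicle and positive control was plated in triplicate, and revertant colonies were counted.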

[12] = Acute toxicity in KM mouse assessed as survival at 600 mg/kg, po up to 14 days (reference value: 100%); type: organism-based; parameters: dose 600 mg/kg, route oral; conditions: in vivo
[13] = target: Histamine H1 receptor (Homo sapiens) (UniProt P35367); experiment: Displacement of [3H]Pyrilamine from human histamine H1 receptor at 10 uM relative to control; procedure, shortened: as §2
[14] = Ratio of drug level in Sprague-Dawley rat brain to plasma at 0.5 mg/kg iv after 0.25 hrs; type: ADME, organism-based; parameters: dose 0.5 mg/kg, route intravenous; conditions: read-out: BPR
[15] = target: Sodium-dependent serotonin transporter (Homo sapiens, UniProt P31645); experiment: Inhibition of [3H]-serotonin uptake in human SERT expressed in HEK293 cells by scintillation counting; type: cell-based
[16] = system: Salmonella typhimurium; experiment: Mutagenic activity in Salmonella typhimurium TA100 assessed as number of reversion mutation at 3 ug/plate; type: toxicity, organism-based; conditions: salmonella enterica subsp. enterica serovar typhimurium; procedure, shortened: as §4
[17] = Ratio of drug level in Sprague-Dawley rat brain to plasma at 0.5 mg/kg iv after 0.08 hrs; type: ADME, organism-based; parameters: dose 0.5 mg/kg, route intravenous; conditions: read-out: BPR
[18] = system: Rattus norvegicus; experiment: Toxicity in rat assessed as effect on locomotion at 20 mg/kg, po after 60 mins by spontaneous locomotor test; type: organism-based; parameters: dose 20 mg/kg, route oral; conditions: in vivo, 1 h
Procedure, shortened: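 Rats dosed orally at 20 mg/kg, with vehicle and venlafaxine 30 mg/kg PO as controls; 60 min later placed singly in novel 40×40×50 cm cages under dim light with sound attenuation; activity recorded automatically in 5 min bins over 30 min; mean ± SEM.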

[19] = Mean residence time in Sprague-Dawley rat at 0.5 mg/kg, iv; type: ADME, organism-based; parameters: dose 0.5 mg/kg, route intravenous; conditions: in vivo
Procedure, shortened: (§5)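 Male SD rats, fasted overnight until 6 h post-dose; single 0.5 mg/kg femoral-vein injection; blood drawn into heparin at 5, 15, 30 min, 1, 2 and 4 h; plasma stored at -40 °C; drug levels by LC/MS/MS; noncompartmental parameters.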

[20] = Cmax in Sprague-Dawley rat at 0.5 mg/kg, iv; type: ADME, organism-based; parameters: dose 0.5 mg/kg, route intravenous; conditions: in vivo; procedure, shortened: as §3
[21] = target: Vasoactive intestinal polypeptide receptor 1 (Homo sapiens) (UniProt P32241); experiment: Displacement of [125I]VIP from human VPAC1 receptor at 10 uM relative to control; procedure, shortened: as §2
[22] = target: Type-1 angiotensin II receptor (Homo sapiens) (UniProt P30556); experiment: Displacement of [125I][Sar1,Ile8]-ATII from human angiotensin AT1 receptor at 10 uM relative to control; procedure, shortened: as §2
[23] = Drug uptake in Sprague-Dawley rat plasma at 0.5 mg/kg iv after 2 hrs; type: ADME, organism-based; parameters: dose 0.5 mg/kg, route intravenous; procedure, shortened: as §5
[24] = Acute toxicity in KM mouse assessed as survival at 750 mg/kg, po up to 14 days (reference value: 100%); type: organism-based; parameters: dose 750 mg/kg, route oral; conditions: in vivo
[25] = system: Salmonella typhimurium; experiment: Mutagenic activity in Salmonella typhimurium TA100 assessed as number of reversion mutation at 300 ug/plate; type: toxicity, organism-based; conditions: salmonella enterica subsp. enterica serovar typhimurium; procedure, shortened: as §4
[26] = species on record: Homo sapiens; experiment: Inhibition of GABA-gated chloride channel (unknown origin) at 10 uM by [35S]TBPS binding assay relative to control; procedure, shortened: as §1
[27] = system: Salmonella typhimurium; experiment: Mutagenic activity in Salmonella typhimurium TA98 assessed as number of reversion mutation at 5000 ug/plate; type: toxicity, organism-based; conditions: salmonella enterica subsp. enterica serovar typhimurium; procedure, shortened: as §4
[28] = species on record: Homo sapiens; experiment: Inhibition of Na+ channel (unknown origin) at 10 uM by [3H]batrachotoxinin binding assay relative to control
Procedure, shortened: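 Radioligand binding was run at a contract laboratory as part of a 55-target CNS receptor panel. Test concentration was 10 μM. Inhibition of specific binding was expressed relative to control, and inhibition greater than 50% was taken as significant.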

[29] = Drug uptake in Sprague-Dawley rat brain at 0.5 mg/kg ip after 0.50 hrs
[30] = Acute toxicity in KM mouse assessed as survival at 150 mg/kg, po up to 14 days (reference value: 100%); type: organism-based; parameters: dose 150 mg/kg, route oral; conditions: in vivo
[31] = Drug uptake in Sprague-Dawley rat plasma at 0.5 mg/kg iv after 1 hrs; type: ADME, organism-based; parameters: dose 0.5 mg/kg, route intravenous; procedure, shortened: as §5
[32] = target: C-C chemokine receptor type 1 (Homo sapiens) (UniProt P32246); experiment: Displacement of [125I]MIP-1alpha from human CCR1 receptor at 10 uM relative to control; procedure, shortened: as §2
[33] = target: 5-hydroxytryptamine receptor 1B (Homo sapiens) (UniProt P28222); experiment: Displacement of [125I]CYP from human 5-HT1B receptor at 10 uM relative to control; procedure, shortened: as §2
[34] = Ratio of drug level in Sprague-Dawley rat brain to plasma at 0.5 mg/kg iv after 1 hrs; type: ADME, organism-based; parameters: dose 0.5 mg/kg, route intravenous; conditions: read-out: BPR

Sequence of Histamine H1 receptor (Homo sapiens) (P35367 whole entry): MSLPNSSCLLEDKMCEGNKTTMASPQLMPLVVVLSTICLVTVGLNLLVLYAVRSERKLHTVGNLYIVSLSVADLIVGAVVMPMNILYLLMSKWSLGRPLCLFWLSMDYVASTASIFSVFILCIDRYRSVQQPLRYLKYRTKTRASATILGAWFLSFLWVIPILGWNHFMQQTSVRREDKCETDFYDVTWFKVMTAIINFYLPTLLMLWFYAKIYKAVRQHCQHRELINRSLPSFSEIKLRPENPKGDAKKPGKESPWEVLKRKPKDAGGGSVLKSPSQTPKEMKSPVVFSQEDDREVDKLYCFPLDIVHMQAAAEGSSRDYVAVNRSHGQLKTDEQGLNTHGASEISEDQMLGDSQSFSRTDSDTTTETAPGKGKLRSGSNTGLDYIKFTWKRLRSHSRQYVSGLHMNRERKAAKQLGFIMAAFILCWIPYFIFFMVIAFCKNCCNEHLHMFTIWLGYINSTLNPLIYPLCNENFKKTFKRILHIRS
Sequence of B2 bradykinin receptor (Homo sapiens) (P30411 whole entry): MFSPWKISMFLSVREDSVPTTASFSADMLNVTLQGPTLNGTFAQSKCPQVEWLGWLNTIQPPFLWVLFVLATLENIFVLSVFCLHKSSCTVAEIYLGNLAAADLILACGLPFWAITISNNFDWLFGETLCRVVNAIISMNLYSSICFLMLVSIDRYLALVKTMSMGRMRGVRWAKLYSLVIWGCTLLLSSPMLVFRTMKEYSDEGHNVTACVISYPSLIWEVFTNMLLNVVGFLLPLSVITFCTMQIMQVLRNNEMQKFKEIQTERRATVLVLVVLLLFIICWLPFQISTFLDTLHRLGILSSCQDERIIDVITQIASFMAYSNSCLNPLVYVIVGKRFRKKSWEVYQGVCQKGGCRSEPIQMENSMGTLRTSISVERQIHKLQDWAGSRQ
Sequence of Vasoactive intestinal polypeptide receptor 1 (Homo sapiens) (P32241 whole entry): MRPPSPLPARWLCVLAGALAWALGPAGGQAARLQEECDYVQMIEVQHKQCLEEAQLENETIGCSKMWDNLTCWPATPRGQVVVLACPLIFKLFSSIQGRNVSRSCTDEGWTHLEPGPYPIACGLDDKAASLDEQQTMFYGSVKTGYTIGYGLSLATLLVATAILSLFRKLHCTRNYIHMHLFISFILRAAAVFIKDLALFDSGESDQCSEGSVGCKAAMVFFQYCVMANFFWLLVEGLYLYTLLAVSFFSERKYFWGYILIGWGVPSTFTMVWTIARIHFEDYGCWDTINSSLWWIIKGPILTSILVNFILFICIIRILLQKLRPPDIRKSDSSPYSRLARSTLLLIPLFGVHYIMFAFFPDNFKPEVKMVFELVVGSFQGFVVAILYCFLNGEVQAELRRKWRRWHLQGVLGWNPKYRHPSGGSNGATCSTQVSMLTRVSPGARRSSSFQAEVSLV
Sequence of Type-1 angiotensin II receptor (Homo sapiens) (P30556 whole entry): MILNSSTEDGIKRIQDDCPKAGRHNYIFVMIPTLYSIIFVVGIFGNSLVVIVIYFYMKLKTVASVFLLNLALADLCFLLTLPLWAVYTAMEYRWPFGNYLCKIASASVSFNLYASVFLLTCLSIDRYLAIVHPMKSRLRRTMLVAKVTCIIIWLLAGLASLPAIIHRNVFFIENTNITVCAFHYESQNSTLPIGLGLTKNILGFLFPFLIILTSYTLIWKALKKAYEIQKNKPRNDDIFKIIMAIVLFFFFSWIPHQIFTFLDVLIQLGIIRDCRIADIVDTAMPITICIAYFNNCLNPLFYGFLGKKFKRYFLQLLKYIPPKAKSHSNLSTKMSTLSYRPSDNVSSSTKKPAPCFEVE
Sequence of Muscarinic acetylcholine receptor M1 (Homo sapiens) (P11229 whole entry): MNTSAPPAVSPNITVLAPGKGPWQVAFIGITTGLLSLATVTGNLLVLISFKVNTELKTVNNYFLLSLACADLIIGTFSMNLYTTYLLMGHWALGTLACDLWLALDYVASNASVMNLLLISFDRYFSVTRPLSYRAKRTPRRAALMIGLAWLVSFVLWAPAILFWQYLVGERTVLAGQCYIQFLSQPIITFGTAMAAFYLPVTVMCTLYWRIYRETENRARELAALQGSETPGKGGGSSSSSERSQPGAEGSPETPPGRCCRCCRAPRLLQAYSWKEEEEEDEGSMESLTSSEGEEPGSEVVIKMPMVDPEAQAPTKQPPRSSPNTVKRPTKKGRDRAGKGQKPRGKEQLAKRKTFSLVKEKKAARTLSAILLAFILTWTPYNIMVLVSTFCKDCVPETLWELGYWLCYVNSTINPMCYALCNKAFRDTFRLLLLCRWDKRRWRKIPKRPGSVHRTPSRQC
Sequence of 5-hydroxytryptamine receptor 1B (Homo sapiens) (P28222 whole entry): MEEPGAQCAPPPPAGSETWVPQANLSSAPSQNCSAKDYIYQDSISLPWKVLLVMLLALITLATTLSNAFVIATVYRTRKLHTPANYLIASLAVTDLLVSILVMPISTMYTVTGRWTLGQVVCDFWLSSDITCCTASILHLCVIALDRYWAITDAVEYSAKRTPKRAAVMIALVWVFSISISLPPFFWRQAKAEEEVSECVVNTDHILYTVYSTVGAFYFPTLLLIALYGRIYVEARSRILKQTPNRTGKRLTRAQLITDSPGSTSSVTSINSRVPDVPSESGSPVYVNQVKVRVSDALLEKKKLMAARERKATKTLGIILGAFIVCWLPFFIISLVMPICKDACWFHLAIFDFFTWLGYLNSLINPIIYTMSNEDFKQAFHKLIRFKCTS
Sequence of Sodium-dependent serotonin transporter (P31645 whole entry): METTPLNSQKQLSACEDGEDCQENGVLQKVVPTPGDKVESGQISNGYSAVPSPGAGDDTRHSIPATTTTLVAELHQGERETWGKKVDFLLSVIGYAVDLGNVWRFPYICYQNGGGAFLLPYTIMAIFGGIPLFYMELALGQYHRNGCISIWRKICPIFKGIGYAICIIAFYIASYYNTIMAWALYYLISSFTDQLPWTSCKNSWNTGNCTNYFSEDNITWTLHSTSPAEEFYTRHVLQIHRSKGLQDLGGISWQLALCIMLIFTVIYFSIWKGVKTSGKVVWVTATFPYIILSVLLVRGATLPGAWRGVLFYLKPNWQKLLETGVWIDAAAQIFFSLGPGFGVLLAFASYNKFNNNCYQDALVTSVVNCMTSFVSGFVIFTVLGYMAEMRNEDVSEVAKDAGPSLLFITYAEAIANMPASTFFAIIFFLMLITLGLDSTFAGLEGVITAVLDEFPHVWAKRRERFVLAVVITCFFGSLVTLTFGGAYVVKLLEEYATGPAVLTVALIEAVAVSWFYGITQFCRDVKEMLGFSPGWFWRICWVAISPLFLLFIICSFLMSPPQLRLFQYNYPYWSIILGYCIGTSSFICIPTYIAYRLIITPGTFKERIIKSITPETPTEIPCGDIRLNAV
Sequence of 5-hydroxytryptamine receptor 6 (Homo sapiens) (P50406 whole entry): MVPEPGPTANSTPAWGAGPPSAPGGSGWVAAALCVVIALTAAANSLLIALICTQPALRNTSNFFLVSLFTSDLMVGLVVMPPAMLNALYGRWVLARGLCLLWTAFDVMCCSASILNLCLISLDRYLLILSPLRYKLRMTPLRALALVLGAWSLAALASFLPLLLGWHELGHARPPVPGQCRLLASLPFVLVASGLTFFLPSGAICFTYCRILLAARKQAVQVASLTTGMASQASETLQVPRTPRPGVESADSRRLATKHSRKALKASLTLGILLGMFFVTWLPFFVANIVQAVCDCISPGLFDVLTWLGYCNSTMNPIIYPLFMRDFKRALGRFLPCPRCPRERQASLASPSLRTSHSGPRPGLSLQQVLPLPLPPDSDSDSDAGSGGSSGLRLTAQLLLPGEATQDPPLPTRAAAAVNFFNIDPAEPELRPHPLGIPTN
Sequence of Melatonin receptor type 1A (Homo sapiens) (P48039 whole entry): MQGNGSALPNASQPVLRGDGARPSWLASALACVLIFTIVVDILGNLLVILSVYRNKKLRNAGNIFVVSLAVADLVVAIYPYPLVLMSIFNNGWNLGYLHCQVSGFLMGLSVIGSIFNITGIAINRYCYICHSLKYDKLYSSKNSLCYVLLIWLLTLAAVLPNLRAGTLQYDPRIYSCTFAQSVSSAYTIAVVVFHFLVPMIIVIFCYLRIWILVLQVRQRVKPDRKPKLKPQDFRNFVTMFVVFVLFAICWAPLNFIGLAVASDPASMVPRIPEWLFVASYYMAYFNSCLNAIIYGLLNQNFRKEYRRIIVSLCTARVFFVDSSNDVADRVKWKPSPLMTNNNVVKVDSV
Sequence of Beta-2 adrenergic receptor (Homo sapiens) (P07550 whole entry, looked up): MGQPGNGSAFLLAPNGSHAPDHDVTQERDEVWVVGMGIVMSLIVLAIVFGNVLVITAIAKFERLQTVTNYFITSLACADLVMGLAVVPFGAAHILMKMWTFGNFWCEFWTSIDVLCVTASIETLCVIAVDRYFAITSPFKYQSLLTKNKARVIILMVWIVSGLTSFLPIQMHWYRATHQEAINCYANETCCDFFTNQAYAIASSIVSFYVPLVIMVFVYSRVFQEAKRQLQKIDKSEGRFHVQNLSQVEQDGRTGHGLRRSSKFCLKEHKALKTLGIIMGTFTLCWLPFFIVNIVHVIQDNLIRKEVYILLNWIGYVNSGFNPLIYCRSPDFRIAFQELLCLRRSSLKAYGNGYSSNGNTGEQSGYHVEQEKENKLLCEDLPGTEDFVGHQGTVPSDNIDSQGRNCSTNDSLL
Sequence of C-X-C chemokine receptor type 2 (Homo sapiens) (P25025 whole entry): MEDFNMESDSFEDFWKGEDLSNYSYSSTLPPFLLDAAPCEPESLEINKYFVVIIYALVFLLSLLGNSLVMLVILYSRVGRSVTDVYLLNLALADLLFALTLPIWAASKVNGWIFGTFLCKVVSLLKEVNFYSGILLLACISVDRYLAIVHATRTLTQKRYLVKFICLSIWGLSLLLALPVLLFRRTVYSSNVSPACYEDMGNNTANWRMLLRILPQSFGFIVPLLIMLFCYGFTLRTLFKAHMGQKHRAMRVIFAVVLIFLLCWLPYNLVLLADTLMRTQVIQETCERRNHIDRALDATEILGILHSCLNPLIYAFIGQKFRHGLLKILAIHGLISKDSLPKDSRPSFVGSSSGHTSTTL

SMILES: CN(C)CCC(c1ccc(Cl)c(Cl)c1)N1CCOCC1 (centres undefined)
- inhibition [1]: 45.6%
- inhibition [2]: 2.4%
- AUC(0-inf) [3]: 83.7 ng·h/mL
- inhibition [4]: -3.8%
- AUC [5]: 78.6 ng·h/mL
- AUC [6]: 61 ng·h/mL
- inhibition [7]: 9.3%
- inhibition [8]: 4.9%
- clearance [9]: 100 mL/min/kg
- inhibition [10]: -7.1%
- Activity [11]: 30
- survival at 336 h [12]: 80%
- inhibition [13]: 22.7%
- Kp at 0.25 h [14]: 22
- IC50 [15]: 378 nM
- Activity [16]: 87
- Kp at 0.08 h [17]: 23.1
- Activity [18]: Non-toxic
- MRT [19]: 1.06 h
- Cmax [20]: 48.5 ng/mL
- inhibition [21]: 2.2%
- inhibition [22]: -9.5%
- concentration at 2 h [23]: 10.9 ng/mL
- survival at 336 h [24]: 60%
- Activity [25]: 93
- inhibition [26]: -2.3%
- Activity [27]: 12
- inhibition [28]: 40.1%
- concentration at 0.5 h [29]: 549 ng/mL
- survival at 336 h [30]: 100%
- concentration at 1 h [31]: 33.5 ng/mL
- inhibition [32]: 22.1%
- inhibition [33]: 0.7%
- Kp at 1 h [34]: 12.7
